Screens: PubChem, several laboratories
IMP-1 inh: inhibitors of Pseudomonas aeruginosa IMP-1 metallo-beta-lactamase | purified IMP-1, nitrocefin hydrolysis, epi-absorbance fluorescence | inhibition, % at 5.6 µM | actives 0.45% (n = 290,000);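 active = inhibition above the mean plus 3 SD of all compounds in the same screening run, cut at about 4.5% in these data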;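 also: 0% = IMP-1 with DMSO and 100% = DMSO wells lacking enzyme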
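Assay system: purified IMP-1; Quantity: IMP-1 0.2 nM before substrate addition; Medium: HEPES buffer pH 7.1 with ZnSO4 and Brij 35; Incubation: 15 min enzyme–compound preincubation, then 25 min nitrocefin reaction, 25 °C; Signal: fluorescence quenching readout, ex 480/em 530 nm; Controls: DMSO with and without IMP-1; Repeats: singlicate testing.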
PHOSPHO1 inh: blocks human PHOSPHO1 phosphatase activity; actives 1.1% (n = 290,000); inhibition, % at 13.3 µM; recombinant PHOSPHO1, absorbance phosphatase assay; in the data active = inhibition above about 60%
Target sequence (Q8TCT1 whole entry, looked up): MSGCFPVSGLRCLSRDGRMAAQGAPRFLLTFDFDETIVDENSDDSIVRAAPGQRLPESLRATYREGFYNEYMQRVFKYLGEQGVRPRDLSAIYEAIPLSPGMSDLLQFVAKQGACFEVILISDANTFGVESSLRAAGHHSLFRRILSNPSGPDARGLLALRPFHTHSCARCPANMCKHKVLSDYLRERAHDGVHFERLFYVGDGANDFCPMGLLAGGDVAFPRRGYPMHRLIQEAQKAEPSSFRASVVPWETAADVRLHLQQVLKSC
Yeast superoxide: caloric restriction mimetics inhibiting age-related superoxide in yeast. S. cerevisiae aged cells, superoxide DHE fluorescence; hits give low values. actives 0.18% (n = 330,000). superoxide response (% of plate mean), % at 10 µM;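 active = superoxide response under a set limit, about three screen SD below normal, cut at about 65% in these data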;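 also: yeast aged for seven days with compound at 30 °C before DHE staining; 100% = average MFI of all compound-treated wells on the plate with controls excluded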
VIM-2 inhibitor: inhibitors of Pseudomonas aeruginosa VIM-2 metallo-beta-lactamase; purified VIM-2, nitrocefin hydrolysis, epi-absorbance fluorescence; inhibition, % at 5.6 µM; actives 0.89% (n = 290,000); AID 1527;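 active = inhibition above the mean of all tested compounds plus 3 SD, cutoff set per screening run, cut at about 7.5% in these data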;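 also: red hydrolysis product quenches plate fluorescence so inhibitors raise well fluorescence; 0% = enzyme with DMSO and 100% = DMSO without enzyme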
PvdQ inh: P. aeruginosa PvdQ acylase inhibition; actives 0.063% (n = 340,000); inhibition, % at 10 µM; purified PvdQ acylase, fluorescence plate reader; in the data active = inhibition above about 30%, passing the limit was not always enough;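 also: 0% = vehicle neutral wells and 100% = reference inhibitor wells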
Active calls of the source: *; x = no result given. Hits are enriched below; roughly 2.2% of the tested compounds scored in any of these assays.

SMILES | IMP-1 inh | PHOSPHO1 inh | Yeast superoxide | VIM-2 inhibitor | PvdQ inh
N#Cc1c(N)sc(=S)c2c1CCCCC2 | 1 | 31 | 113 | 5 | 10
COc1ccc(CN2C(=O)/C(=C/c3ccc(-c4ccc(Cl)c(C(=O)O)c4)o3)SC2=S)cc1 | -1 | 9 | x | -1 | x
Cc1ccc(NC(=O)Cn2nnc(C(=O)NCc3ccc(Cl)cc3)c2N)cc1F | 0 | 12 | 93 | -5 | -14
Cc1cccc(-n2c(-c3csc(C)c3)n[nH]c2=S)c1 | -3 | 99* | 105 | 7.7* | 6
Cc1cccc(/C=C/C(=O)c2cc(Br)ccc(=O)c2O)c1 | 2 | -6 | 120 | -1 | -10
O=C(CN1CCN(C(=O)c2ccc(-c3nc4ccccc4s3)o2)CC1)Nc1ccc(F)cc1 | x | x | 128 | x | 4
O=C(NCCN1CCOCC1)c1cccc(NS(=O)(=O)c2ccc(Br)cc2)c1 | x | x | 103 | x | -4
CC(C)n1c(SCC(=O)NC2CC2)nnc1-c1ccco1 | -3 | 66* | 92 | -2 | -10
CCC1=[N+](C)CCn2c(C)ccc21 | 2 | 69* | 122 | -1 | -7
CCNC(=O)COc1ccc2ccccc2c1 | -2 | 52 | 103 | -1 | 35*
Cc1cc(C)cc(C(=O)OCC(=O)Nc2ncccn2)c1 | x | x | 91 | x | -8
N#CCCn1c(=S)[nH]c2ccccc21 | -3 | 88* | 104 | 0 | 9
O=C(OCc1ccc(F)cc1)c1ccc2c(c1)-c1ccccc1C2=O | 4.6* | 30 | 96 | -2 | -10
Cc1ccc(-c2nnc(N3CCCCC3)c3ccccc23)cc1 | -2 | 20 | 88 | 2 | -4
COc1ccc(CCN2CC(C(=O)NCc3nc(C)c(C)s3)CCC2=O)cc1 (stereo not drawn) | -4 | 28 | 99 | 0 | 9
Cc1ccc(/C=C2/Sc3ccc(C(=O)NCCN4CCOCC4)cc3NC2=O)cc1 | -2 | 21 | 114 | 0 | -7
CCc1cc(C(=O)N=Nc2c(O)[nH]c3c(Br)cc(Br)cc23)c2ccccc2n1 | -1 | -1 | 107 | -2 | 6
Cc1ccc(Cn2ccc(NC(=O)c3nn(C)cc3[N+](=O)[O-])n2)cc1 | -2 | 4 | 140 | -1 | -19
CCN(CC)C(=O)c1ccc2nc(-c3ccccc3)c(-c3ccccc3)nc2c1 | 0 | 3 | 110 | -5 | 2
COc1ccc(-c2csc(NC(=O)Cc3cccc4ccccc34)c2C(=O)O)cc1 | 7.7* | 53 | x | 0 | -10
Cc1ccccc1Nc1nc(-c2sc(NC(=O)c3ccco3)nc2C)cs1 | -2 | 66* | 98 | -4 | -15
CCOC(=O)c1c(C)[nH]c(N=Nc2ccc(C)cc2C)c1C | -5 | 65* | 113 | -4 | 16
O=C(NC(=S)NNC(=O)c1cccs1)c1ccc(Br)o1 | -1 | 94* | 126 | -2 | -6
O=C(NNC(=O)C1CC(c2cccnc2)=NO1)Nc1ccccc1F (stereo not drawn) | -3 | 65* | 96 | -4 | 1
C=CCn1c(C)nnc1SCC(=O)Nc1ccccc1C(=O)NC1CC1 | x | x | x | x | -14
SMILES | IMP-1 inh | PHOSPHO1 inh | Yeast superoxide | VIM-2 inhibitor | PvdQ inh
CCOCCCNC(=O)c1cn(C)c(=O)c2cc(OC)c(OC)cc12 | 4.7* | -4 | 89 | -1 | -17
COc1ccccc1-n1cnnc1SCC(=O)N1CCN(S(=O)(=O)c2ccccc2)CC1 | -3 | 88* | 105 | -4 | -13
Cn1cnnc1SCC(=O)c1cc2ccccc2o1 | -1 | -6 | 107 | -4 | -13
CCN(CC(=O)NCc1cccs1)C(=O)c1ccc(NS(=O)(=O)c2ccc(F)cc2)cc1 | x | x | 116 | x | -10
O=C(c1ccc(Cl)cc1)c1oc2ccccc2c1CS(=O)c1ccc(Cl)cc1 (stereo not drawn) | -4 | 107* | 102 | -3 | 3
O=C(CN1CCN(c2ccccc2)CC1)Nc1cccc(C(F)(F)F)c1 | -5 | -13 | 110 | -1 | -14
O=C1C=C(c2ccccc2)C(c2ccccc2)C1 (stereo not drawn) | x | x | x | x | -8
Cc1cc(=O)oc2c3c(cc(OCC(=O)NC(C)C)c12)OC(C)(C)CC3 | -3 | 16 | 94 | -1 | 11
O=C1C2CC=C(Cl)CC2C(=O)N1CCc1ccccc1 (stereo not drawn) | 6.9* | -1 | 92 | -1 | -12
CCOc1ccc(CC(=O)NNC(=S)Nc2ccccc2)cc1Br | -3 | 87* | 117 | -3 | 0
O=c1c(C(c2ccc(O)cc2)c2c(O)nc3n(c2=O)CCCS3)c(O)nc2n1CCCS2 | -3 | 65* | 102 | -1 | -14
